CCR6 antag – CCR6 (human) receptor antagonism. 0.49% of 340,000 active. CHO-K1 CCR6 PathHunter beta-arrestin, luminescence, CCL20-stimulated. inhibition, % at 20 µM;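 active means compounds whose inhibition of the agonist-driven luminescence signal at 20 µM reaches about 50%, limit read from the data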;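 further: cells stimulated with CCL20 at 14 nM final; plate controls were DMSO with CCL20 for no effect and DMSO without agonist for full effect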
Target sequence (P51684 whole entry, looked up): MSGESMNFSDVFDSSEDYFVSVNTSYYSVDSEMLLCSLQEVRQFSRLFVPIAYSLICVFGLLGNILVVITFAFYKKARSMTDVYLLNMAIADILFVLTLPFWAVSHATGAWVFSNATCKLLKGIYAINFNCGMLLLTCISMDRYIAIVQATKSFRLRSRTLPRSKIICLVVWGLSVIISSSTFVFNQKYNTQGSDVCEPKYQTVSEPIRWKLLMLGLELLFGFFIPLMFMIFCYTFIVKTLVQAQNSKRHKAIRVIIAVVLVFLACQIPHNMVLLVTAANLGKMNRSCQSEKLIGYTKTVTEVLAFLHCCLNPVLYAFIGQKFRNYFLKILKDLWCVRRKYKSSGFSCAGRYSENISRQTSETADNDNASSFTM
APJ antag – APJ receptor antagonism; P35414; CHO-K1 APJ beta-arrestin complementation, luminescence; AID 2521; 0.32% of 330,000 active; inhibition, % at 20 µM;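 active means inhibition above about 40% at 20 µM, limit read from the data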;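 further: cells challenged with 10 nM apelin-13 agonist together with compound; plate controls were apelin-13 plus DMSO wells for no effect and DMSO wells lacking apelin-13 for full effect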
APJ ag – agonists of human APJ apelin receptor | P35414 | CHO-K1 APJ PathHunter beta-arrestin, luminescence; 0% DMSO wells, 100% apelin | activation, % at 20 µM | 0.11% of 330,000 active | AID 2520;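 active means activation more than six SD over the plate average, tested at 20 µM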;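 further: 0% = DMSO alone and 100% = apelin-13 at 10 nM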
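Material: engineered CHO-K1 APJ arrestin reporter cells; amount: 1000 CHO-K1 reporter cells seeded per well; incubation: compound stimulation 90 min at 25 °C, detection 60 min; signal: luminescent beta-gal fragment complementation, chemiluminescent substrate; read-out basis: APJ agonist activity; controls: DMSO-only wells as negative, 10 nM Apelin-13 as positive control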
EBI2 block – EBI2 (human) antagonism; P32249; EBI2 beta-arrestin recruitment, luminescence, 7a,25-OHC stimulated; inhibition, % at 5 µM; 0.81% of 360,000 active; AID 651636; in the data active means inhibition above about 38%;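 further: enzyme fragment complementation signal reports receptor beta-arrestin coupling in cells; 0% = agonist plus DMSO wells and 100% = wells without agonist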
HTR2A ag – agonists of mouse serotonin 5-HT2A receptor (HTR2A) | P35363 | CHO-K1 mHTR2A beta-arrestin complementation, luminescence; percent of 30 µM serotonin response | activation, % at 7.6 µM | 0.66% of 360,000 active;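 active means activation above a run cutoff, the mean activation of all tested compounds plus 3 SD, cut at about 14% in these data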;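 further: 0% = plate median of compound wells and 100% = 30 µM serotonin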
CXCR6 block – inhibitors of human CXCR6 receptor. CHO-K1 PathHunter CXCR6 beta-arrestin, luminescence. inhibition, % at 20 µM. 0.36% of 360,000 active; in the data active means inhibition above about 34%, passing the limit was not always enough;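 further: antagonist mode with CXCL16 agonist at 10 nM final; 0% = 10 nM CXCL16 with DMSO and 100% = unstimulated wells without agonist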
EBI2 antag conf – confirmation of human EBI2 receptor antagonists; shares compounds with EBI2 block; EBI2 beta-arrestin luminescence, 7a,25-OHC antagonism; inhibition, % at 5 µM; 29% of 2,400 active; AID 651997;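 active means inhibition of at least 50%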
EBI2 ag – counter-screen for EBI2 antagonists: EBI2 agonist activity. EBI2-expressing cells, agonist mode, luminescence, 60 min; 0% vehicle, 100% 7α,25-dihydroxycholesterol control. activation, % at 5 µM. 2,400 tested, under 10 active. shares compounds with EBI2 block;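 active means activation of at least 50%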
bGal cs – inhibits E. coli beta-galactosidase, counter-screen for EBI2 antagonists; shares compounds with EBI2 block; purified beta-galactosidase, luminescent Galacton Star, 15 min; inhibition, % at 5 µM; 1% of 2,400 active; AID 652176;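 active means replicate-average signal at least 3 plate SD below neutral wells, shown as high inhibition, flagging enzyme-inhibiting false positives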;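 further: 0% = DMSO wells with enzyme and 100% = wells lacking enzyme; higher means stronger loss of beta-gal luminescence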
An asterisk follows results filed as active. An excerpt weighted towards active compounds, which were near 2.1% of everything screened.

`O=C(c1ccc(Br)cc1)N1CCN(Cc2ccccc2)CC1` gave CCR6 antag 4, APJ antag 12, APJ ag -1, EBI2 block 48*, HTR2A ag 5, CXCR6 block -3, EBI2 antag conf 36, EBI2 ag 0 and bGal cs 5.
Cc1ccc(CN2CCN(/N=C/c3ccc(C(=O)O)cc3)CC2)c(C)c1 was read as CCR6 antag 6, APJ antag 12, APJ ag -1, EBI2 block -16, HTR2A ag 1 and CXCR6 block 2.
Screening CCOc1ccc(-c2noc(=O)[nH]2)cc1 returned CCR6 antag 0, APJ antag 9, APJ ag 2, EBI2 block -2, HTR2A ag -2 and CXCR6 block 3.
COc1ccc(CCN2CC(C(=O)N(C)Cc3ccc(C)o3)CCC2=O)cc1 (configuration not stated) was read as CCR6 antag 10, APJ antag 9, APJ ag -3, EBI2 block 45*, HTR2A ag 3, CXCR6 block 1, EBI2 antag conf 32, EBI2 ag 1 and bGal cs 0.
COc1ccc(N2CC(C)Cn3c2nc2c3c(=O)n(Cc3ccc(F)cc3)c(=O)n2C)c(OC)c1 (configuration not stated) was read as CCR6 antag 11, APJ antag -5, APJ ag -3, EBI2 block 18, HTR2A ag 8 and CXCR6 block 5.
`CCOC(=O)c1cnn(-c2nc(-c3ccc(C)cc3)cs2)c1C(F)(F)F` gave CCR6 antag 10, EBI2 block 45*, HTR2A ag 5, CXCR6 block -4, EBI2 antag conf 3, EBI2 ag 0 and bGal cs -7.
For CC1CCN(C(=O)CSc2nc3ccccc3s2)CC1 the results were CCR6 antag 8, APJ antag 16, APJ ag -2, EBI2 block 6, HTR2A ag -1 and CXCR6 block 0.
O=C(Nc1ccc(Oc2ccccc2)nc1)C1CCCCN1Cc1ccc(OCCO)cc1 (configuration not stated) was read as CCR6 antag 2, APJ antag -22, APJ ag 10, EBI2 block 66*, HTR2A ag -3, CXCR6 block -10, EBI2 antag conf 42, EBI2 ag -1 and bGal cs 12.
CCOC(=O)c1c(NC(=O)CS(=O)(=O)c2cn(CC)c3ccccc23)sc2c1CCCC2 was read as CCR6 antag 5, APJ antag 1, APJ ag -1, EBI2 block 18, HTR2A ag 9 and CXCR6 block 2.
For COc1ccccc1N=Cc1c(C)[nH]n(-c2ccc(C)cc2C)c1=O the results were CCR6 antag 14, APJ antag 9, APJ ag -3, EBI2 block 8, HTR2A ag 0 and CXCR6 block 0.
`CCCS(=O)(=O)N1CCN(C(=O)c2ccc(-c3ccccc3)cc2)CC1` gave CCR6 antag -5, APJ antag -5, APJ ag 5, EBI2 block 73*, HTR2A ag -2, CXCR6 block 0, EBI2 antag conf 43, EBI2 ag 1 and bGal cs 3.
`CC(=O)Nc1ccc(Nc2cc(C)nc3c(-c4ccc(Cl)cc4)cnn23)cc1` gave CCR6 antag -11, APJ antag 4, APJ ag -2, EBI2 block 53*, HTR2A ag 2, CXCR6 block -11, EBI2 antag conf 42, EBI2 ag 0 and bGal cs -14.
Screening Cc1nn(CC(=O)N(CC(C)C)C2CCS(=O)(=O)C2)c(C)c1[N+](=O)[O-] (configuration not stated) returned CCR6 antag -5, APJ antag 9, APJ ag -1, EBI2 block 4, HTR2A ag -2 and CXCR6 block -2.

Bioassay records deposited in PubChem BioAssay by several laboratories.
